Here are results for 10 compounds from ChEMBL document CHEMBL1129568, “Structure-activity relationships of the antimalarial agent artemisinin. 3. Total synthesis of (+)-13-carbaartemisinin and related tetra- and tricyclic structures” (J Med Chem, 1996).

Broadly, the IC50 is the concentration needed to halve the response being measured. Read a low IC50 as higher potency.

The subject of assay [1] is Plasmodium falciparum. The assay can be described thus: In vitro antimalarial activity for Plasmodium falciparum W2. In kind it is functional, organism-based.
The subject of assay [2] is Plasmodium falciparum. The assay can be described thus: In vitro antimalarial activity for Plasmodium falciparum D6. In kind it is functional, organism-based.
Assay [3] relates to Plasmodium falciparum. In words: In vitro antimalarial activity for Plasmodium falciparum W2; Not active. It counts as functional, organism-based.
Assay [4] relates to Plasmodium falciparum. In words: In vitro antimalarial activity for Plasmodium falciparum D6; Not active. In kind it is functional, organism-based.
Assay [5] has as its system Plasmodium falciparum. The assay can be described thus: In vitro antimalarial activity against Plasmodium falciparum D6 relative to artemisinin. In kind it is functional. The method, boiled down: (§1)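 Relative potency is the artemisinin IC50 divided by the analog IC50, × 100%, with artemisinin set at 100%. Tested in vitro against P. falciparum D-6 or W-2.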
For assay [6], the system named is Plasmodium falciparum. The assay can be described thus: In vitro antimalarial activity against Plasmodium falciparum W-2 relative to artemisinin. In kind it is functional. The method, boiled down:
as §1

Assay [7] has as its system Plasmodium falciparum. In words: In vitro antimalarial activity for Plasmodium falciparum D6 in LDH […] assay. It counts as functional, organism-based. Put shortly:
(§2)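 In vitro test against P. falciparum D-6 or W-2 using Makler's parasite lactate dehydrogenase (pLDH) assay, which reads out parasite pLDH enzyme activity. Run at the University of Mississippi.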

The test system of assay [8] is Plasmodium falciparum. In words: In vitro antimalarial activity for Plasmodium falciparum W2 in LDH […] assay. It counts as functional, organism-based. The method, boiled down: as §2
(LDH in the medium is a marker of cell lysis.)

In brackets after ≈: the same amount, converted by molar mass.

In the case of `C[C@@H]1CC[C@@H]([C@@H](C)CO)[C@@]23CC[C@@](C)(CC[C@@H]12)OO3`, the IC50 with Plasmodium falciparum [1] worked out at 1.5 µg/mL (≈ 5.59 µM); in the assay with Plasmodium falciparum [2] it was 0.3 µg/mL (≈ 1.12 µM).
On to `C[C@@H]1CC[C@@H]([C@@H](C)COCc2ccccc2)[C@@]23C=C[C@@](C)(CC[C@@H]12)OO3`, for which the half-maximal inhibitory concentration (IC50) result in the assay on Plasmodium falciparum [3] and with Plasmodium falciparum [4] was “Not Active” throughout.
Turning to `C[C@@H]1CC[C@@H]([C@@H](C)CO)[C@@]23C=C[C@@](C)(CC[C@@H]12)OO3`, the results for the IC50 result in the assay on Plasmodium falciparum [3] and in the assay with Plasmodium falciparum [2] were “Not Active” and 1 µg/mL (≈ 3.75 µM), respectively.
Regarding `COC[C@H](C)[C@@H]1CC[C@@H](C)[C@@H]2CC[C@]3(C)CC[C@@]21OO3`, the 50% inhibitory concentration (IC50) came to 0.7 µg/mL (≈ 2.48 µM) with Plasmodium falciparum [1] and 0.31 µg/mL (≈ 1.1 µM) in the assay with Plasmodium falciparum [2].
Turning to `C[C@@H]1CC[C@H]2[C@@H](C)CO[C@H]3C[C@]4(C)CC[C@@H]1[C@@]32OO4`, the IC50 came out at 0.00078 µg/mL (≈ 0.00293 µM) with Plasmodium falciparum [1] and 0.00172 µg/mL (≈ 0.00646 µM) in the assay on Plasmodium falciparum [2]. Also, the Relative activity in the assay with Plasmodium falciparum [5] is reported as 53; in the assay with Plasmodium falciparum [6], 58.
With `COC[C@H](C)[C@@H]1CC[C@@H](C)[C@@H]2CC[C@]3(C)C=C[C@@]21OO3`, the results for the half-inhibitory concentration (IC50) result in the assay with Plasmodium falciparum [3] and with Plasmodium falciparum [2] were “Not Active” and 0.92 µg/mL (≈ 3.28 µM), respectively.
Consider `C[C@@H]1CC[C@@H]([C@@H](C)COCc2ccccc2)[C@@]23CC[C@@](C)(CC[C@@H]12)OO3`, for which the IC50 is 0.66 µg/mL (≈ 1.84 µM) in the assay on Plasmodium falciparum [1] and 0.29 µg/mL (≈ 0.809 µM) with Plasmodium falciparum [2].
For `C[C@@H]1CC[C@H]2[C@@H](C)CO[C@@H]3C[C@@]4(C)CC[C@@H]1[C@]32OO4`, the values for the half-inhibitory concentration (IC50) in the assay on Plasmodium falciparum [1] and in the assay on Plasmodium falciparum [2] were 0.00279 µg/mL (≈ 0.0105 µM) and 0.00287 µg/mL (≈ 0.0108 µM), respectively. Further, the Relative activity in the assay with Plasmodium falciparum [5] is 32; with Plasmodium falciparum [6], 16.
`C[C@@H]1CC[C@H]2[C@@H](C)C(=O)O[C@@H]3C[C@@]4(C)CC[C@@H]1[C@]32OO4`: the half-inhibitory concentration (IC50) in the assay on Plasmodium falciparum [7] is 0.006 µg/mL (≈ 0.0214 µM); with Plasmodium falciparum [1], 0.0126 µg/mL (≈ 0.045 µM); in the assay with Plasmodium falciparum [8], 0.02 µg/mL (≈ 0.0713 µM); with Plasmodium falciparum [2], 0.0388 µg/mL (≈ 0.138 µM). In addition, the Relative activity in the assay on Plasmodium falciparum [5] is 23.3; with Plasmodium falciparum [6] it was 11.
For `C[C@@H]1CC[C@H]2[C@@H](C)C(=O)O[C@@H]3O[C@@]4(C)CC[C@@H]1[C@]32OO4` [ARTEMISININ], the half-maximal inhibitory concentration (IC50) in the assay with Plasmodium falciparum [7] came to 0.0014 µg/mL (≈ 0.00496 µM); in the assay with Plasmodium falciparum [1], 0.00048 µg/mL (≈ 0.0017 µM); with Plasmodium falciparum [8], 0.0022 µg/mL (≈ 0.00779 µM); in the assay with Plasmodium falciparum [2] it was 0.00097 µg/mL (≈ 0.00344 µM). Further, the Relative activity in the assay on Plasmodium falciparum [5] and in the assay with Plasmodium falciparum [6] was 100 throughout.
